SMILES strings stand for the structures.

For orientation: inhibition means the percentage by which the read-out fell short of the control. The IC50 is the concentration that inhibits the measured activity by half. A high value points to weaker potency in that assay.

The target in one assay is T1, Intracellular chorismate mutase (Mycobacterium tuberculosis) (UniProt P9WIC1).
T1 sequence (whole entry): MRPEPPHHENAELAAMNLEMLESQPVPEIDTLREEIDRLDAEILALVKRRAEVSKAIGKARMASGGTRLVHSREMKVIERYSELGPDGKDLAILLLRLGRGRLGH
Kind of assay: Inhibition of Mycobacterium tuberculosis chorismate mutase at 50 uM using chorismate substrate by spectrophotometry. An outline of the steps: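 His-tagged MtCM expressed in E. coli BL21(DE3) and purified by Ni-NTA. Started with 180 pmol enzyme, 5 min at 37 °C, stopped with 1 N HCl. Prephenate formation read at A274 against no-enzyme blanks. % inhibition = 100 − residual activity.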
Compound `O=C(c1ccccc1I)N1CCc2c(sc3ncn(-c4ccccc4)c(=O)c23)C1` returned an inhibition of 12.6%. The same measure, in the same setting: the value for `CC(C)(C)OC(=O)N1CCc2c(sc3ncn(-c4cccc(C=O)c4)c(=O)c23)C1` was 49.9%. For the compound `O=c1c2c3c(sc2ncn1-c1ccc2ccccc2c1)CCCC3`, the inhibition is 33%. Still for that read-out and setting: the value for `O=c1c2c3c(sc2ncn1-c1ccc(F)cc1)CCCC3` was 12.8%; that for `O=c1c2c3c(sc2ncn1-c1ccccc1)CNCC3` was 36.2%; that for `CC(C)(C)OC(=O)N1CCc2c(sc3ncn(-c4ccccc4)c(=O)c23)C1` was 37.2%. Same read-out and setting: the figure for `Cc1csc2ncn(-c3ccc(F)cc3)c(=O)c12` is 17.7%; for `O=c1c2c3c(sc2ncn1-c1ccccc1)CCCCC3` it is 13%. On the same count and under the same terms, the value for `COc1cccc(-n2cnc3sc4c(c3c2=O)CCCC4)c1` was 47%. Compound `O=c1c2c3c(sc2ncn1-c1cccc(Cl)c1)CCCC3` returned an inhibition of 42.5%. Consider `O=c1c2c3c(sc2ncn1-c1ccccc1)CCCC3`, for which the inhibition stood at 35.6%. Same read-out and setting: the figure for `O=c1c2c3c(sc2ncn1-c1ccc(F)cc1)CCCCC3` is 14.6%. Same read-out and setting: the value for `O=Cc1cccc(-n2cnc3sc4c(c3c2=O)CCCC4)c1` was 45.3%.

The target of a further assay is T2, Intracellular chorismate mutase (Mycobacterium tuberculosis, UniProt P9WIC1).
T2 sequence (P9WIC1 whole entry): T1 sequence (whole entry)
Kind of assay: Inhibition of Mycobacterium tuberculosis chorismate mutase using chorismate substrate in dose response study by spectrophotometry.
The compound `CC(C)(C)OC(=O)N1CCc2c(sc3ncn(-c4cccc(C=O)c4)c(=O)c23)C1` yielded an IC50 of 23.9 µM. On the same count and under the same terms, the figure for `COc1cc(CCNc2c([N+](=O)[O-])cc(C(=O)O)cc2S(N)(=O)=O)cc(OC)c1` is under 10 µM; for `COc1cccc(-n2cnc3sc4c(c3c2=O)CCCC4)c1` it is 19.8 µM.

The record behind these values is ChEMBL document CHEMBL2069283, “C-N bond formation under Cu-catalysis: synthesis and in vitro evaluation of N-aryl substituted thieno[2,3-d]pyrimidin-4(3H)-ones against chorismate mutase” (Bioorg Med Chem, 2012).
